Among the data in ChEMBL document CHEMBL2331248, “Synthesis and biological evaluation of novel 2,4-disubstituted quinazoline analogues as GPR119 agonists” (Bioorg Med Chem, 2013) are EC50, Emax and Activity values, retold here.

Assay type in all cases: functional, cell-based
Assay [1] addresses T1, Glucose-dependent insulinotropic receptor (Homo sapiens, UniProt Q8TDV5).
T1 sequence (Q8TDV5 whole entry): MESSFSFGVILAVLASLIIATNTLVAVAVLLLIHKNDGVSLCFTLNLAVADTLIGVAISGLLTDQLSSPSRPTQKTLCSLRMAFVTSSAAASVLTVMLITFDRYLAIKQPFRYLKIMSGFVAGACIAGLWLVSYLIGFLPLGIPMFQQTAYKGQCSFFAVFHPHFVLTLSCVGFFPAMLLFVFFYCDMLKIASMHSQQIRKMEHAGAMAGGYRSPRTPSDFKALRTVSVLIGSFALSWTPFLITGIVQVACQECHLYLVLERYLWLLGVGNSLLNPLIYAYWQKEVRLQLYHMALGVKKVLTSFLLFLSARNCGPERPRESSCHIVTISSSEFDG
As to the kind of experiment: Agonist activity at human GPR119 expressed in HEK293 cells assessed as cAMP accumulation after 60 mins. An outline of the steps:
(§1)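 HEK293 cells (4x10³/well) seeded, after 24h transiently transfected with human GPR119 expression plasmid via Lipofectamine/Plus; 24h later exposed to compounds in KRBH with 0.1% BSA and 500 μM IBMX, 60 min, 37 C. Lysed 10 min at room temperature (50 mM phosphate, 1 M KF, 1.25% Triton X-100, pH 7.0); cAMP read by HTRF. EC50 taken as concentration giving 50% of OEA cAMP stimulation; %max relative to OEA maximal effect.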
Background: Cyclic AMP is a second messenger, typically raised through Gs and lowered through Gi signalling.

For assay [2], the target named is T2, Glucose-dependent insulinotropic receptor (Homo sapiens) (UniProt Q8TDV5).
T2 sequence (whole entry): T1 sequence (Q8TDV5 whole entry)
As to the kind of experiment: Agonist activity at human GPR119 expressed in HEK293 cells assessed as cAMP accumulation after 60 mins relative to OEA. An outline of the steps:
as §1

Assay [3] addresses T2, Glucose-dependent insulinotropic receptor (Homo sapiens). Briefly: Agonist activity at human GPR119 expressed in HEK293 cells assessed as cAMP accumulation at 10 uM after 60 mins.
Assay [4] shares this target. As to the kind of experiment: Agonist activity at human GPR119 expressed in HEK293 cells assessed as cAMP accumulation at 10 uM after 60 mins relative to OEA. Summed up: as §1

SMILES strings stand for the structures. The source made the active and inactive calls. No cut-off for these calls is given here. A value given as a limit tells only on which side of the number the result lay.

Regarding `COc1cc2nc(NC3CC4CCC(C3)N4C(=O)OC(C)(C)C)nc(Nc3ccc(S(C)(=O)=O)cc3F)c2cc1OC` (centres undefined), the EC50 (as a rule, the concentration at which the effect is half-maximal) in assay [1] worked out at 1 µM. The Emax (as a rule, the greatest response seen or fitted, relative to the assay's reference) in assay [2] is 46.2%.

On to `COc1cc2nc(Nc3ccc(S(C)(=O)=O)cc3)nc(N3CCC4CCC(C3)N4C(=O)OC(C)(C)C)c2cc1OC` (racemic), for which the EC50 in assay [1] is above 10 µM. For the same molecule, the maximal effect (Emax) in assay [2] was 37.5%.

`COc1cc2nc(Nc3ccc(S(C)(=O)=O)cc3F)nc(OC3CCN(C(=O)OC(C)(C)C)CC3)c2cc1OC`: the EC50 in assay [1] is above 10 µM. Besides, in assay [2], the Emax turned out to be 19.7%.

Take `COc1cc2nc(OCC3CCN(C(=O)OC(C)(C)C)CC3)nc(Nc3ccc(S(C)(=O)=O)cc3F)c2cc1OC`: the EC50 in assay [1] is above 10 µM. Besides, the Emax in assay [2] amounted to 33.2%.

In the case of `COc1cc2nc(Nc3ccc(S(C)(=O)=O)cc3)nc(OC3CCN(C(=O)OC(C)(C)C)CC3)c2cc1OC`, the EC50 in assay [1] is above 10 µM. For the same molecule, the Emax in assay [2] stood at 20.6%.

For the molecule `COc1cc2nc(N3CCC4CCC(C3)N4Cc3ccccc3)nc(Nc3ccc(S(C)(=O)=O)cc3)c2cc1OC` (racemic), in assay [1], the EC50 is above 10 µM. The Emax in assay [2] came to 23.4%.

As to `COc1cc2nc(Nc3ccc(S(C)(=O)=O)cc3F)nc(OCC3CCN(C(=O)OC(C)(C)C)CC3)c2cc1OC`, the EC50 in assay [1] is above 10 µM. The Emax in assay [2] turned out to be 21.3%.

For the molecule `COc1cc2nc(N3CCC4CCC(C3)N4C(=O)OC(C)(C)C)nc(Nc3ccc(S(C)(=O)=O)cc3)c2cc1OC` (racemic), the EC50 in assay [1] is above 10 µM. The maximal effect (Emax) in assay [2] came out at 32.7%.

On to `COc1cc2nc(N3CCC4CCC(C3)N4Cc3ccccc3)nc(Nc3ccc(S(C)(=O)=O)cc3F)c2cc1OC` (racemic), for which the EC50 in assay [1] was above 10 µM. Also, the Emax in assay [2] came to 44.3%.

Turning to `COc1cc2nc(OC3CCN(C(=O)OC(C)(C)C)CC3)nc(Nc3ccc(S(C)(=O)=O)cc3)c2cc1OC`, the EC50 in assay [1] was above 10 µM. Further, in assay [2], the Emax amounted to 17.9%.

For the molecule `COc1cc2nc(Nc3ccc(S(C)(=O)=O)cc3)nc(NC3CC4CCC(C3)N4C(=O)OC(C)(C)C)c2cc1OC` (centres undefined), in assay [1], the EC50 is above 10 µM. For the same molecule, the Emax in assay [2] stood at 17%.

In the case of `COc1cc2nc(Nc3ccc(S(C)(=O)=O)cc3)nc(NCC3CC4CCC(C3)N4C(=O)OC(C)(C)C)c2cc1OC` (centres undefined), the EC50 in assay [1] was above 10 µM. Further, in assay [2], the Emax came to 15.1%.

As for `COc1cc2nc(Nc3ccc(S(C)(=O)=O)cc3)nc(N3CCC4CCC(C3)N4Cc3ccccc3)c2cc1OC` (racemic), the 50% effective concentration (EC50) in assay [1] is above 10 µM. Besides, the Emax in assay [2] came out at 32.8%.

As to `COc1cc2nc(N3CCC4CCC(C3)N4C(=O)OC(C)(C)C)nc(Nc3ccc(S(C)(=O)=O)cc3F)c2cc1OC` (racemic), the EC50 in assay [1] was found to be 1 µM. Moreover, the Emax in assay [2] worked out at 56.9%.

Consider `COc1cc2nc(OCC3CCN(C(=O)OC(C)(C)C)CC3)nc(Nc3ccc(S(C)(=O)=O)cc3)c2cc1OC`, for which the outcome in assay [3] was inactive. In assay [4], the Emax entry is “inactive”.

Turning to `COc1cc2nc(NCC3CC4CCC(C3)N4C(=O)OC(C)(C)C)nc(Nc3ccc(S(C)(=O)=O)cc3)c2cc1OC` (centres undefined), the EC50 in assay [1] was above 10 µM. In addition, the maximal response (Emax) in assay [2] came out at 19.9%.

On to `CCCCCCCC/C=C\CCCCCCCC(=O)NCCO` [OLEOYLETHANOLAMIDE], for which the EC50 in assay [1] stood at 2.2 µM.

On to `COc1cc2nc(Nc3ccc(S(C)(=O)=O)cc3)nc(OCC3CCN(C(=O)OC(C)(C)C)CC3)c2cc1OC`, for which the EC50 in assay [1] was above 10 µM. In addition, the Emax in assay [2] came to 17.4%.

In the case of `COc1cc2nc(OC3CCN(C(=O)OC(C)(C)C)CC3)nc(Nc3ccc(S(C)(=O)=O)cc3F)c2cc1OC`, the concentration giving a half-maximal response (EC50) in assay [1] was above 10 µM. Besides, the Emax in assay [2] was found to be 19.6%.

Consider `COc1cc2nc(NCC3CC4CCC(C3)N4C(=O)OC(C)(C)C)nc(Nc3ccc(S(C)(=O)=O)cc3F)c2cc1OC` (centres undefined), for which, in assay [1], the EC50 came to 1 µM. In addition, in assay [2], the Emax was determined as 53.7%.
